# Source: the M2OR odorant receptor database
# Legend:
# Details in all cases: stereoisomer not certain
# [1] = molecular target: T1, UniProt Q7TRM0
# T1 sequence (whole entry): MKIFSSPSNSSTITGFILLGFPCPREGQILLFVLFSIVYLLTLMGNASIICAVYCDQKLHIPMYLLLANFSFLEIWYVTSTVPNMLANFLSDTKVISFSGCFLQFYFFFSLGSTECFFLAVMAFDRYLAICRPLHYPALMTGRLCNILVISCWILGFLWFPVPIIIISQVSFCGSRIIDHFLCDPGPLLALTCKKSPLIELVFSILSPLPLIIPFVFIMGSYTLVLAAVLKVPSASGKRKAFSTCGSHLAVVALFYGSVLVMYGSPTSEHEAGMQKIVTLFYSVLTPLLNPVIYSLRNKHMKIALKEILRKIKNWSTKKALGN
# Outline: (§1)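 Whether a receptor–molecule pair is responsive (active) rests on the original authors' judgment that its measured signal was statistically different from baseline. Pairs without that judgment are non-responsive (inactive). Sources used varied assay methods, commonly transient luciferase assays in mammalian cell lines.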
# [2] = molecular target: T2, UniProt Q7TRN9
# T2 sequence (whole entry): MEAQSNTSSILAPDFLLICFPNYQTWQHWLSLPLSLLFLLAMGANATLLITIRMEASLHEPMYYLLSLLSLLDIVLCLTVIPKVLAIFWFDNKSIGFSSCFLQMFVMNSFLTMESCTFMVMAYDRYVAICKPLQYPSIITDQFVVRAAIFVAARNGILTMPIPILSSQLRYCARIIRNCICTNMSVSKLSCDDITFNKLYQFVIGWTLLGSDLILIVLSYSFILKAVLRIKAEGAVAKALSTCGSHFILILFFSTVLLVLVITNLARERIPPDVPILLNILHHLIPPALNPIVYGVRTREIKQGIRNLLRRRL
# Outline: as §1
# [3] = molecular target: T3, UniProt Q7TRR8
# T3 sequence (whole entry): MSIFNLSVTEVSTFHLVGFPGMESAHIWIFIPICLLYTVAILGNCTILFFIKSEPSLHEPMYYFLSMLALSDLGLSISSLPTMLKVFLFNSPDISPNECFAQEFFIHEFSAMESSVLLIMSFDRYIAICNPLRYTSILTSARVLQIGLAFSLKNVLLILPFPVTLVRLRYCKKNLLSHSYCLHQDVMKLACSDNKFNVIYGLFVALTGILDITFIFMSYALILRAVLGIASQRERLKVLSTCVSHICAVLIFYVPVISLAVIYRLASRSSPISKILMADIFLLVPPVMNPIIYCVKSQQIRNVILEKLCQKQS
# Outline: as §1
# [4] = molecular target: T4, UniProt Q7TR79
# T4 sequence (whole entry): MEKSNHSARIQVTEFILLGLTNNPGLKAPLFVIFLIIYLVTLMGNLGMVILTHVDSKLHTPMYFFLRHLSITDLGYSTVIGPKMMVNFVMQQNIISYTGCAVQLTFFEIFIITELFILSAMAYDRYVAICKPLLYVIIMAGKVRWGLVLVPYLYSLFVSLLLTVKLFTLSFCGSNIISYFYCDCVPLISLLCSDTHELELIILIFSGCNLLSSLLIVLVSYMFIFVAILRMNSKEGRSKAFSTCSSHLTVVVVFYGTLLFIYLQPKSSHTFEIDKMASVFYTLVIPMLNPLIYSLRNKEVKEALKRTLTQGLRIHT
# Outline: as §1
# [5] = molecular target: T5, UniProt Q7TRX0
# T5 sequence (whole entry): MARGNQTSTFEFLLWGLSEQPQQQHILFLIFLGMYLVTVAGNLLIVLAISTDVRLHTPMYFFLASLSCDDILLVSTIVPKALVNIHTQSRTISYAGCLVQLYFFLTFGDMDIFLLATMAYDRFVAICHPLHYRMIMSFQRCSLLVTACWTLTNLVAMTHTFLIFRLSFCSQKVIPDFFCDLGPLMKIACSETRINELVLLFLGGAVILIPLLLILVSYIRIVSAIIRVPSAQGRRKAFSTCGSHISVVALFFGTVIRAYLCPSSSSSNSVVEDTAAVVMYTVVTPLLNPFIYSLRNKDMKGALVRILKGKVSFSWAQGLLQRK
# Outline: as §1
# 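Also: active if original authors judged signal statistically different from baseline.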
smiles,measurement,setting,value
O=C(O)CCCBr,odorant receptor agonist call,[1],inactive
same,odorant receptor agonist call,[2],inactive
same,odorant receptor agonist call,[3],inactive
CC(=O)OCc1ccc2c(c1)OCO2,odorant receptor agonist call,[4],inactive
same,odorant receptor agonist call,[5],inactive
CC1CC=CCCCCCCCCCC(=O)C1 (centres undefined),odorant receptor agonist call,[4],inactive
same,odorant receptor agonist call,[5],inactive
CC(C)=CCCC(C)=CCOC(=O)C(C)C,odorant receptor agonist call,[4],inactive
same,odorant receptor agonist call,[5],inactive
CC(C)CS,odorant receptor agonist call,[4],inactive
same,odorant receptor agonist call,[5],inactive
CC(CC=O)CCCC(C)(C)O (centres undefined),odorant receptor agonist call,[4],inactive
same,odorant receptor agonist call,[5],inactive
C=C1C2CCC(C2)C1(C)C (centres undefined),odorant receptor agonist call,[4],inactive
same,odorant receptor agonist call,[5],inactive
CCCCCCC(=O)OCCCC,odorant receptor agonist call,[4],inactive
same,odorant receptor agonist call,[5],inactive
CC=C(C)C=O,odorant receptor agonist call,[4],inactive
same,odorant receptor agonist call,[5],inactive
CCCCCOC(=O)CCC,odorant receptor agonist call,[4],inactive
same,odorant receptor agonist call,[5],inactive
C=C(CC)CCCC(C)(C)O,odorant receptor agonist call,[4],inactive
same,odorant receptor agonist call,[5],inactive
O=C(O)CCCCCCCCC(=O)O,odorant receptor agonist call,[4],inactive
same,odorant receptor agonist call,[5],inactive
CCCO,odorant receptor agonist call,[4],inactive
same,odorant receptor agonist call,[5],inactive
CC(C)CCN,odorant receptor agonist call,[4],inactive
same,odorant receptor agonist call,[5],inactive
